Data reported in ChEMBL document CHEMBL2429794, “Tuning the antibacterial activity of amphiphilic neamine derivatives and comparison to paromamine homologues” (J Med Chem, 2013).
In brackets after ≈: the same amount, converted by molar mass.

How the values were obtained:
Staphylococcus aureus [1] = assay: Antibacterial activity against Staphylococcus aureus expressing aminoglycoside-3'-O-phosphoryltransferase after 24 hrs by geometric microdilution method; assay type: functional
Method in brief: (§1)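 Broth cultures were incubated in plates at 37 °C, and growth was read as absorbance at 650 nm after 1, 4, 7 and 24 h. Ampicillin (16 mg/L) was the positive control and DMSO the negative control. Each MIC (μg/mL) is the average of at least three determinations.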

Acinetobacter lwoffii [2] = assay: Antibacterial activity against Acinetobacter lwoffii AI.88-483 expressing APH3'-6A after 24 hrs by geometric microdilution method; assay type: functional; conditions: AI.88-483, 24 h
Staphylococcus aureus [3] = assay: Antibacterial activity against healthcare-acquired methicillin-resistant Staphylococcus aureus ATCC 33592 after 24 hrs by geometric microdilution method; assay type: functional; conditions: ATCC 33592, 24 h; method in brief: as §1
Staphylococcus aureus [4] = assay: Antibacterial activity against vancomycin-resistant Staphylococcus aureus VRS2 after 24 hrs by geometric microdilution method; assay type: functional; conditions: VRS2, 24 h; method in brief: as §1
Escherichia coli [5] = assay: Antibacterial activity against Escherichia coli L58058.1 expressing ANT2''-1A after 24 hrs by geometric microdilution method; assay type: functional; conditions: L58058.1, 24 h
Pseudomonas aeruginosa [6] = assay: Antibacterial activity against Pseudomonas aeruginosa PA22 (PT629) expressing MexXY after 24 hrs by geometric microdilution method; assay type: functional
Staphylococcus aureus [7] = assay: Antibacterial activity against 14- and 15-membered macrolide-resistant Staphylococcus aureus expressing MsrA efflux pump after 24 hrs by geometric microdilution method; assay type: functional; method in brief: as §1
Staphylococcus aureus [8] = assay: Antibacterial activity against fluoroquinolone-resistant Staphylococcus aureus 1199B expressing NorA efflux pump after 24 hrs by geometric microdilution method; assay type: functional; method in brief: as §1
Escherichia coli [9] = assay: microbe, parasite or virus in culture; conditions: ATCC 25922, 24 h
Acinetobacter lwoffii [10] = assay: Antibacterial activity against Acinetobacter lwoffii ATCC 17925 after 24 hrs by geometric microdilution method; assay type: functional; conditions: ATCC 17925, 24 h
Staphylococcus aureus [11] = assay: Antibacterial activity against Staphylococcus aureus expressing aminoglycoside-6'-N-acetyltransferase/2''-O-phosphoryltransferase after 24 hrs by geometric microdilution method; assay type: functional; method in brief: as §1
Pseudomonas aeruginosa [12] = assay: Antibacterial activity against Pseudomonas aeruginosa ATCC 27853 after 24 hrs by geometric microdilution method; assay type: functional; conditions: ATCC 27853, 24 h
Escherichia coli [13] = assay: Antibacterial activity against Escherichia coli PAZ505H8101 expressing AAC6'-1B after 24 hrs by geometric microdilution method; assay type: functional; conditions: PAZ505H8101, 24 h
Pseudomonas aeruginosa [14] = assay: Antibacterial activity against Pseudomonas aeruginosa F03 expressing AAC6'-2A after 24 hrs by geometric microdilution method; assay type: functional; conditions: F03, 24 h
Klebsiella pneumoniae = assay: Antibacterial activity against Klebsiella pneumoniae ATCC 700603 after 24 hrs by geometric microdilution method; assay type: functional; conditions: ATCC 700603, 24 h
Staphylococcus aureus [15] = assay: Antibacterial activity against Staphylococcus aureus expressing aminoglycoside-[…] after 24 hrs by geometric microdilution method; assay type: functional; method in brief: as §1
[16] = Ratio of cytotoxicity against murine J774 cells to antibacterial activity against vancomycin-resistant Staphylococcus aureus VRS2; assay type: toxicity, cell-based; conditions: mouse
[17] = Cytotoxicity against murine J774 cells assessed as cell viability at 10 uM after 24 hrs by MTT assay relative to control; assay type: cell-based; conditions: mouse, read-out: Activity
Method in brief: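 Murine J774 macrophages were exposed for 24 h to compounds at 10 μM, then incubated 1 h with 0.2 mg/mL MTT. Viability was read from mitochondrial reduction of MTT to purple formazan, expressed as percent viability, and averaged over three experiments.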

Staphylococcus aureus [18] = assay: microbe, parasite or virus in culture; conditions: ATCC 25923, 24 h
[19] = Ratio of cytotoxicity against murine J774 cells to antibacterial activity against Pseudomonas aeruginosa ATCC 27853; assay type: toxicity, cell-based; conditions: mouse
[20] = Ratio of cytotoxicity against murine J774 cells to antibacterial activity against Pseudomonas aeruginosa F03 expressing AAC6'-2A; assay type: toxicity, cell-based; conditions: mouse
[21] = Ratio of cytotoxicity against murine J774 cells to antibacterial activity against Pseudomonas aeruginosa PA22 (PT629) expressing MexXY; assay type: toxicity, cell-based; conditions: mouse
[22] = Ratio of cytotoxicity against murine J774 cells to antibacterial activity against healthcare-acquired methicillin-resistant Staphylococcus aureus ATCC 33592; assay type: toxicity, cell-based; conditions: mouse

Structure (SMILES)	MIC (Staphylococcus aureus [1])	MIC (Acinetobacter lwoffii [2])	MIC (Staphylococcus aureus [3])	MIC (Staphylococcus aureus [4])	MIC (Escherichia coli [5])	MIC (Pseudomonas aeruginosa [6])	MIC (Staphylococcus aureus [7])	MIC (Staphylococcus aureus [8])	MIC (Escherichia coli [9])	MIC (Acinetobacter lwoffii [10])	MIC (Staphylococcus aureus [11])	MIC (Pseudomonas aeruginosa [12])	MIC (Escherichia coli [13])	MIC (Pseudomonas aeruginosa [14])	MIC (Klebsiella pneumoniae)	MIC (Staphylococcus aureus [15])	selectivity ratio [16]	viability at 24 h, 10 µM [17]	MIC (Staphylococcus aureus [18])	further results
NC[C@H]1O[C@H](O[C@H]2[C@H](O)[C@@H](OCCCCc3ccc4ccccc4c3)[C@H](N)C[C@@H]2N)[C@H](N)[C@@H](OCCCCc2ccc3ccccc3c2)[C@@H]1O	1 µg/mL (≈ 1.46 µM)	64 µg/mL (≈ 93.2 µM)	2 µg/mL (≈ 2.91 µM)	2 µg/mL (≈ 2.91 µM)	8 µg/mL (≈ 11.6 µM)	8 µg/mL (≈ 11.6 µM)	0.25 µg/mL (≈ 0.364 µM)	2 µg/mL (≈ 2.91 µM)	8 µg/mL (≈ 11.6 µM)	4 µg/mL (≈ 5.82 µM)	2 µg/mL (≈ 2.91 µM)	4 µg/mL (≈ 5.82 µM)	4 µg/mL (≈ 5.82 µM)	8 µg/mL (≈ 11.6 µM)	32 µg/mL (≈ 46.6 µM)	1 µg/mL (≈ 1.46 µM)	> 5	80%	2 µg/mL (≈ 2.91 µM)	–
NC[C@H]1O[C@H](O[C@H]2[C@H](O)[C@@H](OCCCCCCc3ccc4ccccc4c3)[C@H](N)C[C@@H]2N)[C@H](N)[C@@H](OCCCCCCc2ccc3ccccc3c2)[C@@H]1O	64 µg/mL (≈ 86.1 µM)	–	> 128 µg/mL	> 128 µg/mL	128 µg/mL (≈ 172 µM)	64 µg/mL (≈ 86.1 µM)	–	> 128 µg/mL	128 µg/mL (≈ 172 µM)	–	128 µg/mL (≈ 172 µM)	32 µg/mL (≈ 43.1 µM)	64 µg/mL (≈ 86.1 µM)	64 µg/mL (≈ 86.1 µM)	–	> 128 µg/mL	–	< 50%	64 µg/mL (≈ 86.1 µM)	–
CCCCCCO[C@@H]1[C@@H](N)[C@@H](O[C@H]2[C@H](O)[C@@H](OCCCCCC)[C@H](N)C[C@@H]2N)O[C@H](CN)[C@H]1OCCCCCC	4 µg/mL (≈ 6.96 µM)	64 µg/mL (≈ 111 µM)	4 µg/mL (≈ 6.96 µM)	4 µg/mL (≈ 6.96 µM)	4 µg/mL (≈ 6.96 µM)	8 µg/mL (≈ 13.9 µM)	8 µg/mL (≈ 13.9 µM)	4 µg/mL (≈ 6.96 µM)	4 µg/mL (≈ 6.96 µM)	4 µg/mL (≈ 6.96 µM)	8 µg/mL (≈ 13.9 µM)	8 µg/mL (≈ 13.9 µM)	4 µg/mL (≈ 6.96 µM)	8 µg/mL (≈ 13.9 µM)	8 µg/mL (≈ 13.9 µM)	8 µg/mL (≈ 13.9 µM)	–	40%	4 µg/mL (≈ 6.96 µM)	–
CCCCCCCCCO[C@@H]1[C@@H](N)[C@@H](O[C@H]2[C@H](O)[C@@H](OCCCCCCCCC)[C@H](N)C[C@@H]2N)O[C@H](CN)[C@H]1O	2 µg/mL (≈ 3.48 µM)	–	4 µg/mL (≈ 6.96 µM)	2 µg/mL (≈ 3.48 µM)	4 µg/mL (≈ 6.96 µM)	4 µg/mL (≈ 6.96 µM)	4 µg/mL (≈ 6.96 µM)	8 µg/mL (≈ 13.9 µM)	4 µg/mL (≈ 6.96 µM)	–	4 µg/mL (≈ 6.96 µM)	4 µg/mL (≈ 6.96 µM)	2 µg/mL (≈ 3.48 µM)	4 µg/mL (≈ 6.96 µM)	–	4 µg/mL (≈ 6.96 µM)	> 5	75%	2 µg/mL (≈ 3.48 µM)	selectivity ratio [19]: 2.5; selectivity ratio [20]: 2.5; selectivity ratio [21]: 2.5
NC[C@H]1O[C@H](O[C@H]2[C@H](O)[C@@H](OCCCc3ccc4ccccc4c3)[C@H](N)C[C@@H]2N)[C@H](N)[C@@H](OCCCc2ccc3ccccc3c2)[C@@H]1O	1 µg/mL (≈ 1.52 µM)	–	2 µg/mL (≈ 3.04 µM)	1 µg/mL (≈ 1.52 µM)	16 µg/mL (≈ 24.3 µM)	16 µg/mL (≈ 24.3 µM)	0.5 µg/mL (≈ 0.759 µM)	2 µg/mL (≈ 3.04 µM)	16 µg/mL (≈ 24.3 µM)	–	2 µg/mL (≈ 3.04 µM)	4 µg/mL (≈ 6.07 µM)	8 µg/mL (≈ 12.1 µM)	16 µg/mL (≈ 24.3 µM)	–	1 µg/mL (≈ 1.52 µM)	11	90%	2 µg/mL (≈ 3.04 µM)	selectivity ratio [22]: 5.5
